Test results from ChEMBL document CHEMBL1140410, “Discovery of the novel antithrombotic agent 5-chloro-N-({(5S)-2-oxo-3- [4-(3-oxomorpholin-4-yl)phenyl]-1,3-oxazolidin-5-yl}methyl)thiophene- 2-carboxamide (BAY 59-7939): an oral, direct factor Xa inhibitor” (J Med Chem, 2005).

Columns and labels:
[1] = Half-life after intravenous administration to rats; assay type: ADME, organism-based; conditions: rat, in vivo
[2] = Apparent volume of distribution at equilibrium after intravenous administration in rats; assay type: ADME, organism-based; conditions: rat, in vivo, read-out: Vss
[3] = species on record: Rattus norvegicus; assay: In vitro inhibitory concentration of compound required to double the time to fibrin formation upon incubation with rat plasma for 10 minutes at 37 degrees C; assay type: functional
Outline: (§1)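 Inhibitor at increasing concentrations, or solvent, added to plasma and incubated 10 min at 37 °C. PT then measured in a coagulometer using commercial kits and compared with control plasma. Value is the concentration that doubles time to fibrin formation.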

[4] = Plasma clearance in wistar rats after intravenous administration of the compound at a dose of 0.3 mg/kg; assay type: ADME, organism-based; design: dose 0.3 mg/kg, route intravenous; conditions: rat
Outline: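 Rats given 0.3 mg kg-1 iv in plasma/DMSO (99:1), 2 mL kg-1.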

[5] = test system: Rattus norvegicus; assay: In vivo antithrombotic activity of compound in the arteriovenous shunt model in anesthetized rats after peroral administration; assay type: functional; conditions: po
Outline: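 Anesthetized rats, AV shunt from right carotid artery to left jugular vein, containing a nylon thread folded into a 20 mm double string. Compound in solutol/ethanol/water (40%/10%/50% v/v/v), or vehicle, dosed orally 90 min before thrombus induction. Shunt opened for 15 min, then the thread with thrombus was removed and weighed.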

[6] = test system: Rattus norvegicus; assay: In vivo antithrombotic activity of compound in the arteriovenous shunt model in anesthetized rats after intravenous administration; assay type: functional
Outline: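 Anesthetized rats with a carotid artery to jugular vein shunt: PE-60 catheters joined by a 30 mm PE-160 tube holding a rough nylon thread folded into a 20 mm double string. Compound in PEG/water/glycerol (996 g/100 g/60 g), or vehicle, given as iv bolus into a tail vein 10 min before thrombus induction. Shunt open 15 min; thread with thrombus withdrawn and weighed.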

[7] = target: T1, Coagulation factor X (Homo sapiens, UniProt P00742); assay: In vitro inhibitory concentration of compound required to double the time to fibrin formation upon incubation with human plasma for 10 minutes at 37 degrees C; assay type: functional, cell-free; outline: as §1
T1 sequence (P00742 41-179 limits assumed): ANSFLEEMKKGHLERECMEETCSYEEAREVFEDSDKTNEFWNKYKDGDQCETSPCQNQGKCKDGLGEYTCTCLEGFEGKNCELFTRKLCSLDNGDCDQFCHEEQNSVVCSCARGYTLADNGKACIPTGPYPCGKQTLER
T1 sequence (P00742 235-488 limits assumed): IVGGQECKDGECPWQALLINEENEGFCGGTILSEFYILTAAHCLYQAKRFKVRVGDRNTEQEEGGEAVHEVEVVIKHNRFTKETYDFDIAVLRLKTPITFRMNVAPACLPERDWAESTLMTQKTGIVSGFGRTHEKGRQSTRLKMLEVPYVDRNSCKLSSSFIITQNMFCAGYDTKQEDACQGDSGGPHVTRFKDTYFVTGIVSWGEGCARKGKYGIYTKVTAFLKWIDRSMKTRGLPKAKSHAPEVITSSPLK

[8] = target: T1, Coagulation factor X; assay: In vitro inhibition of human coagulation factor Xa after incubation for 10 min at 25 degree C
[9] = Fraction of unbound compound in rat plasma; assay type: ADME, cell-free
Outline: (§2)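 Equilibrium dialysis of [14C]-labelled compound in plasma at targets of 0.1–100 mg L-1. Spiked plasma preincubated 15 min at 37 °C, then dialyzed 1 h at 37 °C against PBS pH 7.4 across a cellulose membrane. Radioactivity in buffer and plasma counted by LSC; fu = cu/c × 100.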

[10] = Plasma clearance in wistar rats after intravenous administration of the compound at a dose of 1 mg/kg; assay type: ADME, organism-based; design: dose 1 mg/kg, route intravenous; conditions: rat
Outline: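 Rats given 1 mg kg-1 iv in EtOH/PEG400 (1:9), 1 mL kg-1.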

[11] = Oral bioavailability in rat; assay type: ADME, organism-based; conditions: in vivo
[12] = Fraction of unbound compound in female Beagle dog plasma; assay type: ADME, cell-free, Canis lupus familiaris; conditions: read-out: Fraction free drug in plasma; outline: as §2
[13] = Mean plasma clearance in wistar rats after intravenous administration of the compound at a dose of 1 and 3 mg/kg; assay type: ADME, organism-based; design: dose 3 mg/kg, route intravenous; conditions: rat
Outline: (§3)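 Rats given 1 and 3 mg kg-1 iv in PEG400/water (6:4), 5 mL kg-1. Values are means over both doses.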

[14] = Mean apparent volume of distribution at equilibrium after intravenous administration in rats at a dose of 1 and 3 mg/kg; assay type: ADME, organism-based; design: dose 3 mg/kg, route intravenous; conditions: rat, in vivo, read-out: Vss; outline: as §3
[15] = Mean apparent volume of distribution at equilibrium after administration in female Beagle dogs at a dose of 0.3 and 1 mg kg-1 intravenously; assay type: ADME, organism-based, Canis lupus familiaris; design: dose 1 mg kg-1, route intravenous; conditions: dog, in vivo, iv, read-out: Vss
[16] = Bioavailability in female Beagle dog is the mean value of AUCnorm perorally to AUCnorm intravenously; assay type: ADME, organism-based, Canis lupus familiaris; conditions: in vivo, po
Outline: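 Female beagle dogs dosed po at 0.3, 1 and 3 mg kg-1, 1 mL kg-1. Bioavailability = AUCnorm after oral dosing divided by AUCnorm after iv 0.3 or 1.0 mg kg-1 infusion.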

[17] = Mean half-life after intravenous administration to female Beagle dogs at a dose of 0.3 and 1 mg/kg; assay type: ADME, organism-based, Canis lupus familiaris; design: dose 1 mg/kg, route intravenous; conditions: dog, in vivo
[18] = Mean half-life after intravenous administration to rats at a dose of 1 and 3 mg/kg; assay type: ADME, organism-based; design: dose 3 mg/kg, route intravenous; conditions: rat, in vivo; outline: as §3
[19] = Mean plasma clearance in female Beagle dogs after intravenous administration of the compound at a dose of 0.3 and 1 mg/kg; assay type: ADME, organism-based, Canis lupus familiaris; design: dose 1 mg/kg, route intravenous; conditions: dog

Structure (SMILES) | IC50 [8] | Concentration [3] | ED50 [5] | ED50 [6] | Concentration [7] | further results
O=C(NC[C@H]1CN(c2ccc(N3CCOCC3=O)c(F)c2)C(=O)O1)c1ccc(Cl)s1 |  | 0.32 µM | 10 mg/kg | 1 mg/kg | 0.17 µM | half-life [1]: 18 min; Vd [2]: 0.32 L/kg; clearance [4]: 18.2 mL/min/kg
O=C(NC[C@H]1CN(c2ccc(N3CCOCC3=O)c(C(F)(F)F)c2)C(=O)O1)c1ccc(Cl)s1 |  | 0.32 µM |  | 3 mg/kg | 0.26 µM | 
Nc1cc(N2C[C@H](CNC(=O)c3ccc(Cl)s3)OC2=O)ccc1N1CCOCC1=O |  | 0.49 µM |  |  | 0.3 µM | 
O=C(NC[C@H]1CN(c2ccc(N3CCCC3=O)cc2)C(=O)O1)c1ccc(Cl)s1 |  | 2.8 µM | > 30 mg/kg | 7 mg/kg |  | half-life [1]: 66 min; Vd [2]: 0.21 L/kg; fraction unbound ([9]; read-out: Fraction free drug in plasma): 0.002; clearance [10]: 2.83 mL/min/kg; bioavailability [11]: 65%
O=C(NC[C@H]1CN(c2ccc(N3CCOCC3=O)cc2)C(=O)O1)c1ccc(Cl)s1 [RIVAROXABAN] |  | 0.3 µM | 5 mg/kg | 1 mg/kg | 0.23 µM | fraction unbound [12]: 0.104; clearance [13]: 6.67 mL/min/kg; Vd [14]: 0.3 L/kg; Fraction free drug in plasma [9]: 1.3%; Vd [15]: 0.4 L/kg; bioavailability [11]: 60%; bioavailability [16]: 86%; half-life [17]: 54 min; half-life [18]: 54 min; clearance [19]: 5 mL/min/kg

Now from value to compound, other results behind:

IC50 [8] | Structure (SMILES) | Concentration [3] | ED50 [5] | ED50 [6] | Concentration [7] | further results
8.5 nM | Nc1cc(C(=O)NC[C@H]2CN(c3ccc(N4CCOCC4=O)cc3)C(=O)O2)sc1Cl |  |  |  |  | 
20000 nM | O=C(NC[C@H]1CN(c2ccc(N3CCSCC3)c(F)c2)C(=O)O1)c1cccs1 |  |  |  |  | 
120 nM | N=C(N)COc1cccc(CN2CC3C(NC(=O)c4ccc(Cl)s4)C=CC[C@H]3C2=O)c1 (some centres not stated) |  |  |  |  | 
